A selection: hits, their analogues and other compounds. The true share with any hit is near 2.2%.
SUMO Mot1 rescue: SUMOylation pathway inhibition by Mot1-301 growth rescue | growth rescue, % at 18.8 µM | AID 2716 | S. cerevisiae Mot1-301 growth rescue, ATP luminescence, 38.5C; percent above DMSO median, 100 means doubled | 320,000 compounds, 1% hits;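 active = every valid replicate shows activation above 250% relative to neutral control wells; inactive = the rest, any valid replicate at or below 250%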;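 note: OY570 slx delta 5 strain wells were the positive control but not used for scaling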
Cneo AK release: Cryptococcus neoformans lysis via adenylate kinase release. C. neoformans lysis, adenylate kinase release luminescence, 4 h; normalised: neutral wells 0, clomiphene wells 100. lysis activity, % at 15 µM. 360,000 compounds, 0.2% hits. AID 651654;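 active = mean lysis activity across replicates of at least 80%, whatever share of replicates individually reach that level; inactive = mean lysis activity below 80%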
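Material: C. neoformans cells; Schedule: 4 h static compound exposure, 37 °C, read 1 h post-reagent; Measured by: adenylate kinase release luminescence; Read-out: signal increase indicating cell lysis; Controls: Clomiphene as positive lysis control.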
rRNA inh HTS: selective bacterial rRNA inhibition in E. coli. E. coli WT GFP vs humanized-ribosome RFP mutants, fluorescence, 24 h; hits give low values; DMSO median 0, no signal -100. GFP signal change (wild-type ribosome), % (concentration not given with the values). 350,000 compounds, 1.6% hits;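 active = significant combined selectivity score with lowered wild-type GFP, culture density cut under 30%, mutant RFP and density less affected; inactive = any of these conditions unmet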
CR mimetic SO: lowers age-related superoxide in aged yeast cells; S. cerevisiae aged cells, superoxide DHE fluorescence; hits give low values; superoxide response (% of plate mean), % at 10 µM; 330,000 compounds, 0.18% hits; AID 2690;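 active = superoxide response under a set limit, about three screen SD below normal, cut at about 65% in these data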;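 note: yeast aged for seven days with compound at 30 °C before DHE staining; 100% = average MFI of all compound-treated wells on the plate with controls excluded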
PglD DTNB: PglD (C. jejuni) enzyme inhibition; purified PglD enzyme, DTNB colorimetric CoA detection; inhibition, % at 12.5 µM; 360,000 compounds, 0.098% hits; in the data active = inhibition above about 16%, passing the limit was not always enough
An asterisk follows results filed as active; . = no result given; + = active, no number.

SMILES	SUMO Mot1 rescue	Cneo AK release	rRNA inh HTS	CR mimetic SO	PglD DTNB
COC(=O)C1CC2(C(=O)OC)CC(C(=O)OC)(CC(C(=O)OC)C2=O)C1=O (stereo not given)	.	-1	9	.	3
C/C=C(\C)C(=O)OC1c2c(ccc3ccc(=O)oc23)OC(C)(C)C1OC(C)=O (stereo not given)	171	-1	.	101	-1
O=C(N[C@H]1C=C[C@@H](CC(=O)N2CCCCC2)O[C@H]1CO)c1ccc2c(c1)OCO2	.	-4	1	.	16*
C[C@@H]1CN([C@@H](C)CO)C(=O)c2cccc(NC(=O)c3ccncc3)c2O[C@H]1CN(C)C(=O)Nc1ccccc1	.	109*	5	.	1
C=CCn1c(SCC(=O)Nc2ccc(F)cc2)nc2cc(C(=O)O)ccc2c1=O	.	.	-3	86	.
NC(=O)c1cc(C(=O)c2cccc(Cl)c2Cl)c[nH]1	11	.	-48*	91	.
COc1ccc(NC(=O)C2C(c3ccccc3)C2(Cl)Cl)cc1 (stereo not given)	85	.	-39*	80	.
COc1ccc(C(=O)NCc2cccnc2)cc1Br	4	1	.	105	0
C[C@H](CO)N1C[C@H](C)[C@H](CN(C)C(=O)Nc2ccc(F)cc2)Oc2ccc(NS(=O)(=O)c3cn(C)cn3)cc2C1=O	.	.	-1	.	.
O=C(Nc1ccc(Cl)c(Cl)c1)N[C@H]1CC[C@H](CCn2cc(C3CC3)nn2)O[C@H]1CO	.	-4	-11	.	-1
Cc1ccc(C(=O)N2CCN(c3ncnc4c(C)csc34)CC2)cc1	10	3	-17	96	-3
C[C@H](CO)N1C[C@H](C)[C@@H](CN(C)C)Oc2ccc(NC(=O)CCN3CCOCC3)cc2C1=O	.	-2	4	.	5
CC(C)NC(=O)N1C[C@@H]2C(c3ccc(Br)cc3)[C@H](C1)N2CC(F)(F)F (stereo not given in full)	.	.	-2	.	.
CCOC(=O)CN(C)C(=O)CCc1nnc(-c2ccsc2)o1	611*	3	33	77	1
O=C(C[C@H]1CC[C@@H](NC(=O)c2ccc3c(c2)OCO3)[C@@H](CO)O1)NCc1ccc(F)cc1	.	94*	-3	.	3
C[C@@H]1CN([C@H](C)CO)S(=O)(=O)c2ccc(C#CC3CCCCC3)cc2O[C@@H]1CN(C)C(=O)Cc1ccncc1	.	-3	4	.	4
Oc1ccccc1N1CCN(c2nnnn2-c2ccccc2)CC1	439*	-3	2	91	4
Cc1c(/C=N/O)c2ccccn2c1C(=O)c1ccc(F)cc1	10	-1	-28*	102	-8
NC(=O)c1sc(=S)n2c1[nH]c(=O)c1sccc12	730*	5	4	116	6
COc1ccc(C(=O)CCc2nc3ccccc3s2)cc1	355*	-1	.	104	0
CC(=O)N(C)C[C@@H]1Oc2ncc(C#Cc3cccnc3)cc2C(=O)N([C@@H](C)CO)C[C@@H]1C	.	.	5	.	.
O=[N+]([O-])c1ccc(S(=O)(=O)N2CCN(C3CCN(Cc4ccccc4)CC3)CC2)cc1	379*	0	4	108	-4
C/C(=N\NC(=O)COc1ccccc1-c1ccccc1)c1cccnc1	.	.	-40*	102	.
O=C(COc1ccc2c(c1)oc(=O)c1ccccc12)NCC1CCC(C(=O)O)CC1 (stereo not given)	620*	-4	.	103	4
CCN(Cc1ccccc1)S(=O)(=O)c1cc(C(=O)c2c(N)n(C)c(=O)n(C)c2=O)ccc1OC	12	.	-37*	96	.
SMILES	SUMO Mot1 rescue	Cneo AK release	rRNA inh HTS	CR mimetic SO	PglD DTNB
Cc1cccc(NNC(=O)C(=O)NNc2cccc(C)c2)c1	224	0	8	94	3
C/C=C/c1ccc([C@H]2[C@H](CO)N(C(=O)CC)[C@H]2CNC(=O)CC2CC2)cc1	.	.	-3	.	0
O=C(CCC(=O)c1ccc(F)cc1)Nc1cccc(S(=O)(=O)Nc2cccc(Cl)c2)c1	0	.	-41*	80	.
NNC(=O)c1ccc2nc(-c3ccc(Br)cc3)cn2c1	43	.	-28*	130	.
Cc1nn(C)c(Cl)c1CN1CCN(CC(C)C)C(CCO)C1 (stereo not given)	1	3	9	93	7
O=C(CSc1ncnc2[nH]ncc12)Nc1cccc(Oc2ccccc2)c1	-4	-2	-43*	91	-4
CCN(CC(=O)Nc1cccc(Br)c1)Cc1nc2ccccc2c(=O)[nH]1	.	2	.	.	1
CCCNC(=O)N[C@@H]1C=C[C@H](CC(=O)N2CCN(C)CC2)O[C@@H]1CO	.	-10	3	.	-4
C[C@H](CO)N1C[C@H](C)[C@@H](CN(C)C(=O)Cc2ccccn2)Oc2ncc(C#CC3CC3)cc2C1=O	.	10	2	.	0
CN(C)C(=O)c1ccc(-c2ccc(C3[C@@H]4CN(C(=O)C5CCOCC5)C[C@H]3N4)cc2)cc1 (stereo not given in full)	.	.	11	.	.
COc1cccc(C#Cc2cnc3c(c2)C(=O)N([C@H](C)CO)C[C@H](C)[C@H](CN(C)C(=O)C2CC2)O3)c1	.	-3	2	.	1
Cc1ccc(Cl)cc1N1CCN(C(=O)Cc2c(C(=O)O)[nH]c3ccccc23)CC1	7	0	-30*	106	-1
O=C(COc1ccc(Cl)cc1Cl)c1ccc[nH]1	15	-1	-31*	100	0
C[C@@H]1CCCCO[C@@H](CN(C)S(=O)(=O)c2cn(C)cn2)[C@@H](C)CN([C@H](C)CO)C(=O)c2cc(NC(=O)CCC(F)(F)F)ccc2O1	.	1	2	.	-3
CC(C)NC(=O)N(C)C[C@@H]1OCCCC[C@@H](C)Oc2ccc(NC(=O)c3ccccc3)cc2C(=O)N([C@@H](C)CO)C[C@@H]1C	.	-1	2	.	2
S=C1SCN(Cc2cccnc2)CN1Cc1ccccc1	19	1	-29*	144	0
CCC(=O)N(C)C[C@H]1Oc2ncc(C3=CCCC3)cc2C(=O)N([C@H](C)CO)C[C@@H]1C	.	1	-2	.	-5
COCC(=O)N1CC2(C1)CN(C(=O)CN1CCOCC1)[C@H](CO)c1c2c2ccc(OC)cc2n1C	.	.	1	.	.
CN1CCC/C1=C1/C(=O)N(c2ccccc2)N=C1NC(=O)Nc1cccc(Cl)c1	.	.	-31*	99	.
O=C(NC1CCCCC1)N[C@@H]1CC[C@@H](CCNS(=O)(=O)c2ccc(Cl)cc2)O[C@@H]1CO	.	5	-2	.	-2
CS(=O)(=O)c1ccc(C(=O)Nc2cccc(-c3nc4ccccc4[nH]3)c2)cc1	4	-4	10	86	5
COC(=O)COc1ccc(S(=O)(=O)NCCC2=CCCCC2)cc1C	16	.	-21*	96	.
CC1=CC(C)(C)N2C(=O)C(=O)c3cc(OC(=O)c4ccco4)cc1c32	404	.	-23*	97	.
C[C@@H]1CN([C@@H](C)CO)C(=O)c2cc(NC(=O)Nc3ccc4c(c3)OCO4)ccc2O[C@@H]1CN(C)CC1CCCCC1	.	-62	2	.	-3
COc1ccc(S(=O)(=O)Nc2cccc3c2O[C@H](CN(C)Cc2ccc(Oc4ccccc4)cc2)[C@H](C)CN([C@@H](C)CO)C3=O)cc1	.	6	3	.	-1
Oc1ccc(Br)cc1-c1ccnn1-c1ccccc1	-4	1	-39*	97	-7
